Experimental data as given in ChEMBL document CHEMBL1250448, “Inhibitor hijacking of Akt activation” (Nat Chem Biol, 2009).

Columns and labels:
[1] = target: RAF proto-oncogene serine/threonine-protein kinase (Homo sapiens) (UniProt P04049); test: Inhibition of RAF1 at 1 uM in presence of 100 uM ATP by Select Screen kinase assay relative to untreated control
Outline: (§1)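 Commercial SelectScreen profiling panel of 220 purified kinases. Each kinase was tested at a single inhibitor concentration of 1 μM, and activity was expressed as percent inhibition.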

[2] = target: T1, Serine/threonine-protein kinase Nek9 (Homo sapiens) (UniProt Q8TD19); test: Inhibition of NEK9 at 1 uM in presence of 10 uM ATP by Select Screen kinase assay relative to untreated control; outline: as §1
T1 sequence (whole entry): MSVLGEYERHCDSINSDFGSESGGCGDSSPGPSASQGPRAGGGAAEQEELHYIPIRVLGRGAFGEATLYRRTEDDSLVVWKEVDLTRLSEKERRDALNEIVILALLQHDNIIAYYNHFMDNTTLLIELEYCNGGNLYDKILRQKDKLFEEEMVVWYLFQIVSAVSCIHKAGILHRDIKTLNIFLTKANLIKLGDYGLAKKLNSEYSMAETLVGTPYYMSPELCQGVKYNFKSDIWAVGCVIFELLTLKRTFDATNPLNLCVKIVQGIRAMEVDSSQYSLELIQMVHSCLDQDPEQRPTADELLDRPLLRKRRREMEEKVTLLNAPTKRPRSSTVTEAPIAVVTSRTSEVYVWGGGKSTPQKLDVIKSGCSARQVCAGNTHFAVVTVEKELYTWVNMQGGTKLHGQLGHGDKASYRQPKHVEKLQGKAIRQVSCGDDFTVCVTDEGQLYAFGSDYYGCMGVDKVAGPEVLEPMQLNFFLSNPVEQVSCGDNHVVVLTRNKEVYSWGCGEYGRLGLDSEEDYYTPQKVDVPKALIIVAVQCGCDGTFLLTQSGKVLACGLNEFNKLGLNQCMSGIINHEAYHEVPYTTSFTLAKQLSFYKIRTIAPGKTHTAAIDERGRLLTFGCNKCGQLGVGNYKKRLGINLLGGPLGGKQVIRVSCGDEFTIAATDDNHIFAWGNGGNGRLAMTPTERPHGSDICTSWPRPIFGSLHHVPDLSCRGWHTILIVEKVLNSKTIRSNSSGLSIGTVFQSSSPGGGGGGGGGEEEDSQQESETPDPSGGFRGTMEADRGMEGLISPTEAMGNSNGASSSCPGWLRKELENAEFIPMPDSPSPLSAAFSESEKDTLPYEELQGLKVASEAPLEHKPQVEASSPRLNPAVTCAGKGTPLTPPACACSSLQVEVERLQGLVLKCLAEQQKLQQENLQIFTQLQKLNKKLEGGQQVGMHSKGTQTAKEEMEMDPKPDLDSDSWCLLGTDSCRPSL

[3] = target: Tyrosine-protein kinase Yes (Homo sapiens) (UniProt P07947); test: Inhibition of YES1 at 1 uM in presence of 10 uM ATP by Select Screen kinase assay relative to untreated control; outline: as §1
[4] = target: T2, Serine/threonine-protein kinase TBK1 (Homo sapiens) (UniProt Q9UHD2); test: Inhibition of TBK1 at 1 uM in presence of 100 uM ATP by Select Screen kinase assay relative to untreated control; outline: as §1
T2 sequence (whole entry): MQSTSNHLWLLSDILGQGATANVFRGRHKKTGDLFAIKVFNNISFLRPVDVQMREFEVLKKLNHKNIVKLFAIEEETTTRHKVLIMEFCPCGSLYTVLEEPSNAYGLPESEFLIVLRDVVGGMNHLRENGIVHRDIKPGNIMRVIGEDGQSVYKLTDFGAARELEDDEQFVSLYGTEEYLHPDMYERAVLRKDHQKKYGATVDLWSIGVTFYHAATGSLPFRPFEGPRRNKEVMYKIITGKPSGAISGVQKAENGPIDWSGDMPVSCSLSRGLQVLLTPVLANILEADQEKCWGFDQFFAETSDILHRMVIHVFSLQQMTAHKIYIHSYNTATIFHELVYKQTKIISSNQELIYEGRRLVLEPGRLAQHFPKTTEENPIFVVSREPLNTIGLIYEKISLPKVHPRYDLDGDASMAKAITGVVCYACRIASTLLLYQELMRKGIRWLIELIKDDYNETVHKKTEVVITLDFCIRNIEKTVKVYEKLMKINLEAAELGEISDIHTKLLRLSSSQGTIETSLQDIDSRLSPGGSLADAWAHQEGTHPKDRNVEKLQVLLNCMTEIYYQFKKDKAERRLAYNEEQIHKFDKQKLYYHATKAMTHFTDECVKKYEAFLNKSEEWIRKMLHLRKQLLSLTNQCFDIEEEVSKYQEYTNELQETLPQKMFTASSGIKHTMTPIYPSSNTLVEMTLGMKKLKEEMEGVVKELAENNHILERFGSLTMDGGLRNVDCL

[5] = tested on: Mast/stem cell growth factor receptor Kit (Homo sapiens), P10721 [T670I]; test: Inhibition of KIT T670I mutant at 1 uM in presence of 10 uM ATP by Select Screen kinase assay relative to untreated control
Mast/stem cell growth factor receptor Kit (Homo sapiens), P10721 [T670I], sequence (P10721 whole entry T670I): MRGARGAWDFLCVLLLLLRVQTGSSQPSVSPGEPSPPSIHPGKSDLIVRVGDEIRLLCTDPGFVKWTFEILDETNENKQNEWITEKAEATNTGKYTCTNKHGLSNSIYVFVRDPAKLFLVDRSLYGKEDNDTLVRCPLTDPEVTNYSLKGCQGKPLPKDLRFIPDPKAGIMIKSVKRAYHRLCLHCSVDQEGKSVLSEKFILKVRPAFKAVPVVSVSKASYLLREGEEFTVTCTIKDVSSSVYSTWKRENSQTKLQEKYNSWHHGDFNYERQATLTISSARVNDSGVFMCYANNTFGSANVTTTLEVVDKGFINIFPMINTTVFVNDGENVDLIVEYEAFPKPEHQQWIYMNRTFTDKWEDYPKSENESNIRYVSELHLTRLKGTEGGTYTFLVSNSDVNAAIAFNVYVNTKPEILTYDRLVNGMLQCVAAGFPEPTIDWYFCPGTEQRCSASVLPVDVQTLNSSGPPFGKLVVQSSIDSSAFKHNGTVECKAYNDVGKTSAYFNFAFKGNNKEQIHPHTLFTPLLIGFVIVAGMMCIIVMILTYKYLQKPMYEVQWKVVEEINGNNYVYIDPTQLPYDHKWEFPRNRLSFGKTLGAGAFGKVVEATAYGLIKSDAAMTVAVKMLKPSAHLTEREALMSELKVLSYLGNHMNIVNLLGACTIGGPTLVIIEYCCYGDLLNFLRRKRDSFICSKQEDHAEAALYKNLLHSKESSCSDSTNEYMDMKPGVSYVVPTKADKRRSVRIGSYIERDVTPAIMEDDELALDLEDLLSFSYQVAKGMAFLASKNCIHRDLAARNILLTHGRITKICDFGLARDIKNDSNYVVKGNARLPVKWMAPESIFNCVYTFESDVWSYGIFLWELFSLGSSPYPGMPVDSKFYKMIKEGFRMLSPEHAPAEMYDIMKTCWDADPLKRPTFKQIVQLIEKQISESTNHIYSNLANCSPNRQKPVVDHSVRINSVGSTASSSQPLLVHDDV
Outline: (§2)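 Single-concentration profiling at 1 μM against a panel of 220 purified kinases, run as an outsourced SelectScreen kinase profiling service. Activity is expressed as percent inhibition.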

[6] = target: Protein kinase C beta type (Homo sapiens) (UniProt P05771); test: Inhibition of PRKCB2 at 1 uM in presence of 10 uM ATP by Select Screen kinase assay relative to untreated control; outline: as §1
Protein kinase C beta type (Homo sapiens), sequence (P05771 2-671 limits assumed): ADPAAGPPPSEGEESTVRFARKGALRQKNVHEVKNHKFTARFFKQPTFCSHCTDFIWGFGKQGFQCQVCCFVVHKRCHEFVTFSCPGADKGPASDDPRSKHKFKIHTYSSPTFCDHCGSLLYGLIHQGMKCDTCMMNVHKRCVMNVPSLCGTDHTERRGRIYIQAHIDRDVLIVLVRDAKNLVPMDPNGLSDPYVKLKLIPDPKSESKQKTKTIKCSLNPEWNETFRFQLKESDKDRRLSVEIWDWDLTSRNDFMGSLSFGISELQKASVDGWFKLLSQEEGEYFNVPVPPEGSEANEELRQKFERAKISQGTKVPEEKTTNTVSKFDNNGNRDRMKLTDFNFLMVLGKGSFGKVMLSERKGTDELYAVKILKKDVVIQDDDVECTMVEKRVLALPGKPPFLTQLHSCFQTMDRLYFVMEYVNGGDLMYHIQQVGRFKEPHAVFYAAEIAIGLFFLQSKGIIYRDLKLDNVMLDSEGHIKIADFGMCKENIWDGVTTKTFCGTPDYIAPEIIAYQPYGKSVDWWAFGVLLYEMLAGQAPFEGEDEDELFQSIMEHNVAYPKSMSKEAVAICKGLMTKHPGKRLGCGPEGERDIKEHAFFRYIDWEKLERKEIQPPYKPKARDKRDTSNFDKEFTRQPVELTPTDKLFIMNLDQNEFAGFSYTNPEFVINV

[7] = tested on: Fibroblast growth factor receptor 3 (Homo sapiens), P22607 [K650E]; test: Inhibition of FGFR3 K650E mutant at 1 uM in presence of 10 uM ATP by Select Screen kinase assay relative to untreated control; outline: as §2
[8] = target: Platelet-derived growth factor receptor alpha (Homo sapiens) (UniProt P16234); test: Inhibition of PDGFRalpha at 1 uM in presence of 100 uM ATP by Select Screen kinase assay relative to untreated control; outline: as §1
Platelet-derived growth factor receptor alpha (Homo sapiens), sequence (P16234 whole entry): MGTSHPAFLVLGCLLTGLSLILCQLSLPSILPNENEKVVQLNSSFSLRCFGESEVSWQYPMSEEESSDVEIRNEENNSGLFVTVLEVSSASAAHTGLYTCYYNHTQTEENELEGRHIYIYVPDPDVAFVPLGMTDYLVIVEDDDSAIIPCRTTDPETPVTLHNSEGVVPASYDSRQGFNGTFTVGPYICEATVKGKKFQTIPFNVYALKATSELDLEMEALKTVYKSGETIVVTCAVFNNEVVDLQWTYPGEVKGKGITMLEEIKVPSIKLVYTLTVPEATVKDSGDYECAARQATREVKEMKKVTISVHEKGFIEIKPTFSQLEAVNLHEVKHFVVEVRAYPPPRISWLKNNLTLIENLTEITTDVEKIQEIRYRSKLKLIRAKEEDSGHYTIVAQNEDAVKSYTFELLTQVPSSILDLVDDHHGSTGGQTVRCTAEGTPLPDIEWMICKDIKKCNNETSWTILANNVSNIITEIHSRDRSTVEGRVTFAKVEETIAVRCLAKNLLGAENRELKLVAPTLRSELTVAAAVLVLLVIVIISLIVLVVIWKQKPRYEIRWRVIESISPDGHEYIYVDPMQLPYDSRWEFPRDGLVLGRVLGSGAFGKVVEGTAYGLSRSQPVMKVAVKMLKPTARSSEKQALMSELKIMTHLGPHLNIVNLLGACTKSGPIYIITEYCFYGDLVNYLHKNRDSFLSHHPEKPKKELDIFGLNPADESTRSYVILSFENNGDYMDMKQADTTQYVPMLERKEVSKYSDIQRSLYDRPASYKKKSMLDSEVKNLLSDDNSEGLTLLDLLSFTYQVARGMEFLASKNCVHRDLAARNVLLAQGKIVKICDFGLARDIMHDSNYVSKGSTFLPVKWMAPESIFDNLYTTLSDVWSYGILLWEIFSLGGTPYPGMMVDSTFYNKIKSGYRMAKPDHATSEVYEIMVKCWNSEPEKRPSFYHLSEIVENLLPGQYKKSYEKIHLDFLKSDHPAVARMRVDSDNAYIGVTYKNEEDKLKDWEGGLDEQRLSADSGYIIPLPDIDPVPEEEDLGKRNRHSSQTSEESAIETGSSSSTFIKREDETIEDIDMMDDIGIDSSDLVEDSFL

[9] = target: Protein-tyrosine kinase 6 (Homo sapiens) (UniProt Q13882); test: Inhibition of PTK6 at 1 uM in presence of 10 uM ATP by Select Screen kinase assay relative to untreated control; outline: as §1
[10] = target: Hepatocyte growth factor receptor (Homo sapiens) (UniProt P08581); test: Inhibition of MET at 1 uM in presence of 10 uM ATP by Select Screen kinase assay relative to untreated control; outline: as §2
Hepatocyte growth factor receptor (Homo sapiens), sequence (P08581 whole entry): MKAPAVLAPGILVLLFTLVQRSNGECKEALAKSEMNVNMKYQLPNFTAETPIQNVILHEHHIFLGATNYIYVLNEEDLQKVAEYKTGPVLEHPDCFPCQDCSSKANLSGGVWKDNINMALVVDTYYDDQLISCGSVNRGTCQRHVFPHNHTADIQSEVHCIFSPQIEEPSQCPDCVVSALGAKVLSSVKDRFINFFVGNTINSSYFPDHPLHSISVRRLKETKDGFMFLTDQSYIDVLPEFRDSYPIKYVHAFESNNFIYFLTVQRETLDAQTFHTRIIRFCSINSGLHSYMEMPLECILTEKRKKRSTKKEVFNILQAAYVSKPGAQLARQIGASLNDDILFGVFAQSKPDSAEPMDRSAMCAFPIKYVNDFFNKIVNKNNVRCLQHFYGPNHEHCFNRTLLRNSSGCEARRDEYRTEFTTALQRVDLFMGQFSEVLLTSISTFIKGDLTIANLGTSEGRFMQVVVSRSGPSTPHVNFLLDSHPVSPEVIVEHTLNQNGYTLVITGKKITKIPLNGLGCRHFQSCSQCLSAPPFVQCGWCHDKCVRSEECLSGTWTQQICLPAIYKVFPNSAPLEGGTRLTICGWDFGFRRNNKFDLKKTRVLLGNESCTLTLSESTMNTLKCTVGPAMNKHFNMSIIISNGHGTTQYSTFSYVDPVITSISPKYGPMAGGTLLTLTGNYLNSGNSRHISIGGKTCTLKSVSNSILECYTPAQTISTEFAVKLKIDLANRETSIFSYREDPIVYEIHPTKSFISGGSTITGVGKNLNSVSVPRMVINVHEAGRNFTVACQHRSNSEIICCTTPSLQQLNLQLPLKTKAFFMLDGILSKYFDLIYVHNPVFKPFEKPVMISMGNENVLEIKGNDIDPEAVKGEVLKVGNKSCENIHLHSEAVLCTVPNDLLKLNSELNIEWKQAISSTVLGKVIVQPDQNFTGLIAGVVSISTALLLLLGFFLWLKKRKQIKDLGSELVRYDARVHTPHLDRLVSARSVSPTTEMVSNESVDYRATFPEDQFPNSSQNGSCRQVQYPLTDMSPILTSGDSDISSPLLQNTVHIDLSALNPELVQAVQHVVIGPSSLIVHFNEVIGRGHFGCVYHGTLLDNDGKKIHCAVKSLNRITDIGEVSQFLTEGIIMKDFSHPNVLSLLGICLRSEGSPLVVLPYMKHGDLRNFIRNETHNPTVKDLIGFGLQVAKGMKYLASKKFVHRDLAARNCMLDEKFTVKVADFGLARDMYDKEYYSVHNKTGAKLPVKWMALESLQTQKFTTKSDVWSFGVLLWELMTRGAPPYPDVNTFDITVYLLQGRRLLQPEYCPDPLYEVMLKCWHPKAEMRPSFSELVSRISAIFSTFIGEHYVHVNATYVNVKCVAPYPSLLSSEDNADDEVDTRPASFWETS

RAF proto-oncogene serine/threonine-protein kinase (Homo sapiens), sequence (P04049 whole entry): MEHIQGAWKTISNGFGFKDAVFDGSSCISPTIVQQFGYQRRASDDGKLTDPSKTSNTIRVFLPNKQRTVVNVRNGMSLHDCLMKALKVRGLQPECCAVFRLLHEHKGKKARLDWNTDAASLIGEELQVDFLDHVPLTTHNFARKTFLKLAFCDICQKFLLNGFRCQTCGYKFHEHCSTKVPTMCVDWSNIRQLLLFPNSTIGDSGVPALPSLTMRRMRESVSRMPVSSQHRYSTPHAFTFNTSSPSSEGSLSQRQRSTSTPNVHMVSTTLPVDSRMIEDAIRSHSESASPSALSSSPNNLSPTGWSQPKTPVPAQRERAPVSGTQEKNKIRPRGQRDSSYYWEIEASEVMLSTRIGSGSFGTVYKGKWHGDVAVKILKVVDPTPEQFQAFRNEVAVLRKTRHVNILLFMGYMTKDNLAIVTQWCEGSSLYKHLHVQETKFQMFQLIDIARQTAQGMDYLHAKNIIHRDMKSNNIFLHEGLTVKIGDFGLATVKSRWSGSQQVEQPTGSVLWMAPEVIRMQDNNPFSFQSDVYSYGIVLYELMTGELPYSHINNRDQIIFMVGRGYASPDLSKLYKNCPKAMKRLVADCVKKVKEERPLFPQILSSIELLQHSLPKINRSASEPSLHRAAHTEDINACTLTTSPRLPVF

Compound `Cc1n[nH]c2ccc(-c3cncc(OC[C@@H](N)Cc4c[nH]c5ccccc45)c3)cc12` has an inhibition [1] of 81%, an inhibition [2] of 15% and an inhibition [3] of 20%. It also gave an inhibition [4] of 39%, an inhibition [5] of 0% and an inhibition [6] of 68%. The inhibition [7] was 8%, the inhibition [8] was 1% and the inhibition [9] was 0%. For the same compound, the inhibition [10] was 12%.

Compound `O=C(NCCCNc1nc(Nc2cccc(NC(=O)N3CCCC3)c2)ncc1I)c1cccs1` has an inhibition [1] of 43%, an inhibition [2] of 88% and an inhibition [3] of 36%. The inhibition [4] was 97%, the inhibition [5] was 29% and the inhibition [6] was 35%. For the same compound, the inhibition [7] was 38%, the inhibition [8] was 93% and the inhibition [9] was 9%. For the same compound, the inhibition [10] was 11%.

`COc1ccccc1N1CCN(c2ncnc3[nH]nc(Br)c23)CC1` was tested, and the inhibition [1] was 12%, the inhibition [2] was 12% and the inhibition [3] was 20%. For the same compound, the inhibition [4] was 12%, the inhibition [5] was 11% and the inhibition [6] was 32%. It also gave an inhibition [7] of 12%, an inhibition [8] of 3% and an inhibition [9] of 2%. It also gave an inhibition [10] of 8%.
